Measurements taken from ChEMBL document CHEMBL1126011 (J Med Chem, 1992).

target: Sodium-dependent dopamine transporter (Rattus norvegicus, UniProt P23977); assay: Inhibition of [3H]3-beta-(p-fluorophenyl)tropane-2beta-carboxylic acid methyl ester binding to Dopamine transporter in rat striatal membranes.; format: cell membranes, Membrane
Procedure, shortened: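 Male Sprague-Dawley rat (250-350 g) striata, frozen at -70 °C, homogenized in 10 mM phosphate buffer pH 7.4 with 0.32 M sucrose; 40000g pellet washed, resuspended at 1.0 mg/mL tissue. 0.5 nM [3H]-23 incubated 2 h on ice; filtration onto polyethylenimine-soaked GF/B filters, scintillation counting. IC50 from 10-12-point competition curves, 3-4 assays.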

Sodium-dependent dopamine transporter, sequence (P23977 whole entry): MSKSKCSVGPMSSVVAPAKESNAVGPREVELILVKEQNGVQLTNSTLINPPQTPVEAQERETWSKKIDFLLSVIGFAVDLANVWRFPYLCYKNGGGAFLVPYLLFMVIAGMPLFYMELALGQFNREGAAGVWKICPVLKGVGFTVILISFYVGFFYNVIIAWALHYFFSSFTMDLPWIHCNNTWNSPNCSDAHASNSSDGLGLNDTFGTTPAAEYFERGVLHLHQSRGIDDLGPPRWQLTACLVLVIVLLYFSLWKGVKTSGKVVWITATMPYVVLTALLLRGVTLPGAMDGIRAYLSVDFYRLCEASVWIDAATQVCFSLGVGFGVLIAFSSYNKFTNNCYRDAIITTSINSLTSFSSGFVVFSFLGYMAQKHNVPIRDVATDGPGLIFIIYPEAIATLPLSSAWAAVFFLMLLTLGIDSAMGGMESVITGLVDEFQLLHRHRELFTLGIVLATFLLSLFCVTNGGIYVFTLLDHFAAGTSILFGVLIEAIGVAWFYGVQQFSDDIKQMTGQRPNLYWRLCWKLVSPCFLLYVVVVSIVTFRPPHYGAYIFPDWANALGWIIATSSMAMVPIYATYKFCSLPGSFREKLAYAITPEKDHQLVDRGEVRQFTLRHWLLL

Row | SMILES | IC50
1 | CN1C2CC[C@@H]1C[C@H](OC(=O)c1ccccc1)C2C(=O)OCc1ccccc1 (stereo partly drawn) | 257 nM
2 | CN1C2CC[C@@H]1C[C@H](OC(=O)c1ccccc1)C2CO (stereo partly drawn) | 561 nM
3 | CN1C2CC[C@@H]1C[C@H](OC(=O)c1ccccc1)C2C(=O)OC/C=C/c1ccccc1 (stereo partly drawn) | 371 nM
4 | CN1C2CC[C@@H]1C[C@H](OC(=O)c1ccccc1)C2C(=O)OCCc1ccc([N+](=O)[O-])cc1 (stereo partly drawn) | 601 nM
5 | CN1C2CC[C@@H]1C[C@H](OC(=O)c1ccccc1)C2C(=O)OCCCc1ccccc1 (stereo partly drawn) | 139 nM
6 | CN1C2CC[C@@H]1C[C@H](OC(=O)c1ccccc1)C2C(=O)OCCc1ccc(N)cc1 (stereo partly drawn) | 72 nM
7 | CN1C2CC[C@@H]1C[C@H](OC(=O)c1ccccc1)C2C(=O)OCCc1ccc(Cl)cc1 (stereo partly drawn) | 271 nM
8 | CN1C2CC[C@@H]1C[C@H](OC(=O)c1ccccc1)C2C(=O)OCCc1ccc(N=C=S)cc1 (stereo partly drawn) | 196 nM
9 | CN1[C@@H]2CC[C@H]1C[C@H](OC(=O)c1ccccc1)C2 | 5180 nM
10 | CN1C2CC[C@@H]1C[C@H](OC(=O)c1ccccc1)C2C(=O)OCCc1ccccc1 (stereo partly drawn) | 248 nM
11 | CN1C2CC[C@@H]1C[C@H](OC(=O)c1ccccc1)C2C(=O)OCCc1ccc(NC(=O)CBr)cc1 (stereo partly drawn) | 61 nM
12 | CNC(=O)C1C2CC[C@H](C[C@@H]1OC(=O)c1ccccc1)N2C (stereo partly drawn) | 3180 nM
13 | CCOC(=O)CCC(=O)Nc1ccc(CCOC(=O)C2C3CC[C@H](C[C@@H]2OC(=O)c2ccccc2)N3C)cc1 (stereo partly drawn) | 86 nM
14 | CCCOC(=O)C1C2CC[C@H](C[C@@H]1OC(=O)c1ccccc1)N2C (stereo partly drawn) | 191 nM
15 | CN1C2CC[C@@H]1C[C@H](OC(=O)c1ccccc1)C2C(=O)OCCc1ccc(N=[N+]=[N-])cc1 (stereo partly drawn) | 227 nM
16 | CCOC(=O)C1C2CC[C@H](C[C@@H]1OC(=O)c1ccccc1)N2C (stereo partly drawn) | 130 nM
17 | CC(=O)OCC1C2CC[C@H](C[C@@H]1OC(=O)c1ccccc1)N2C (stereo partly drawn) | 272 nM
18 | CN1C2CC[C@@H]1C[C@H](OC(=O)c1ccccc1)C2C(=O)Oc1ccccc1 (stereo partly drawn) | 112 nM
